Consider two substances from publication PMC6500479 (Journal of controlled release : official journal of the …, 2019).

Bridges are numbered along the chain shown (N, C = ends). Where no end group is shown, it is not given here. FAM = carboxyfluorescein; Ahx = NCCCCCC(=O)O

For data set [1], the system named is macrophages. The following applies: ref [22]; cited from earlier work.
Data set [2] deals with 4T1 mouse mammary carcinoma. In words: In vivo homing to 4T1 orthotopic breast tumors. The following applies: 5 min, 15 min or 1 h after IV injection, IF. Put shortly: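 4T1 tumors came from 1 × 10⁶ cells in 100 μL PBS injected into the mammary fat pad of female BALB/c mice. FAM-labelled test peptide was given IV, 100 μL of 1 mg/mL in PBS, and circulated 5 min, 15 min or 1 h before PBS perfusion. Fixed frozen sections were blocked in 1% BSA/0.1% Triton X-100 for 1 h at RT. Primaries (1:200) ran overnight at 4 °C, secondaries (1:200) 1 h at RT, with anti-CD31 for vessels. DAPI mounting, confocal imaging.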

Data set [3] concerns bovine serum albumin (BSA). Put plainly: Binding to control protein BSA.

“Biotinylated CRV: Biotinylated CRV (CRVLRSGSC; disulfide 1-9; also: biotin, position not given here)”: the “Inhibition of FAM-CRV binding to macrophages” value in data set [1] was “inhibits the binding of FAM-CRV to macrophages”.

Take “GGSGGSKG ({FAM-Ahx}-GGSGGSKG-OH) [FAM-GGS]”: the “Accumulation in tumors over time” value in data set [2] is given as “little accumulation in tumors”. In data set [3], the “Binding to BSA” value is on record as “neither peptide bound”.
